Data: ChEMBL document CHEMBL4689842, “EUbOPEN Chemogenomics Library wave 1” (2021)

Tested on: U2OS
Assay: Multiplex assay against U2OS
Type: toxicity, cell-based
Conditions: human
How it was run: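 Per cents of healthy-nucleus cells form the tubulin, mitochondrial-mass and membrane-permeability phenotype values. Live cells were stained at seeding with Hoechst33342, BioTracker Green Microtubule Cytoskeleton Dye, MitoTracker Red and Annexin V Alexa Fluor 680. After compound addition they were imaged on a CQ1 microscope at 37°C and 5% CO2, and CellPathfinder machine-learning gating split them into Hoechst high-intensity objects or normal cells, normal cells into healthy, pyknosed or fragmented nuclei, and pyknosed cells into mitotic or apoptotic.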

[1] = 12 h, 1 µM, compound concentration 1 uM, replicate 1
[2] = 12 h, 1 µM, compound concentration 1 uM, replicate 2
[3] = 12 h, 10 µM, compound concentration 10 uM, replicate 1
[4] = 12 h, 10 µM, compound concentration 10 uM, replicate 2
[5] = 24 h, 1 µM, compound concentration 1 uM, replicate 1
[6] = 24 h, 1 µM, compound concentration 1 uM, replicate 2
[7] = 24 h, 10 µM, compound concentration 10 uM, replicate 1
[8] = 24 h, 10 µM, compound concentration 10 uM, replicate 2
[9] = 48 h, 1 µM, compound concentration 1 uM, replicate 1
[10] = 48 h, 1 µM, compound concentration 1 uM, replicate 2
[11] = 48 h, 10 µM, compound concentration 10 uM, replicate 1
[12] = 48 h, 10 µM, compound concentration 10 uM, replicate 2

## O=C(Nc1ccc(-c2ccnc(Nc3ccc(N4CCOCC4)cc3)n2)cc1)[C@@H]1CCCN1
[1]
  Population Apoptotic (%): 45%
  Population Fragmented Nuclei (%): 11%
  Population Healthy Nuclei (%): 76%
  Population Hoechst High Intensity Objects (%): 3%
  Population Membrane Permeable-Phenotype (%): 6%
  Population Mitochondria Different-Phenotype (%): 10%
  Population Mitotic Cells (%): 55%
  Population Normal (%): 96%
  Population Pyknosed Nuclei (%): 11%
  Population Tubulin-Different-Phenotype (%): 16%
  Total Cell Count: 100
[2]
  Population Apoptotic (%): 33%
  Population Fragmented Nuclei (%): 13%
  Population Hoechst High Intensity Objects (%): 7%
  Population Membrane Permeable-Phenotype (%): 4%
  Population Mitotic Cells (%): 66%
  Population Normal (%): 92%
  Population Pyknosed Nuclei (%): 10%
  Population Tubulin-Different-Phenotype (%): 10%
  Total Cell Count: 65
[3]
  Population Apoptotic (%): 62%
  Population Fragmented Nuclei (%): 13%
  Population Healthy Nuclei (%): 66%
  Population Hoechst High Intensity Objects (%): 7%
  Population Membrane Permeable-Phenotype (%): 12%
  Population Mitochondria Different-Phenotype (%): 74%
  Population Mitotic Cells (%): 37%
  Population Normal (%): 92%
  Population Pyknosed Nuclei (%): 20%
  Population Tubulin-Different-Phenotype (%): 97%
  Total Cell Count: 176
[4]
  Population Apoptotic (%): 77%
  Population Fragmented Nuclei (%): 7%
  Population Healthy Nuclei (%): 77%
  Population Hoechst High Intensity Objects (%): 5%
  Population Membrane Permeable-Phenotype (%): 8%
  Population Mitochondria Different-Phenotype (%): 28%
  Population Mitotic Cells (%): 22%
  Population Normal (%): 94%
  Population Pyknosed Nuclei (%): 14%
  Population Tubulin-Different-Phenotype (%): 44%
  Total Cell Count: 65
[5]
  Population Apoptotic (%): 41%
  Population Fragmented Nuclei (%): 8%
  Population Healthy Nuclei (%): 76%
  Population Hoechst High Intensity Objects (%): 3%
  Population Membrane Permeable-Phenotype (%): 7%
  Population Mitochondria Different-Phenotype (%): 9%
  Population Mitotic Cells (%): 58%
  Population Normal (%): 96%
  Population Pyknosed Nuclei (%): 15%
  Population Tubulin-Different-Phenotype (%): 10%
  Total Cell Count: 90
[6]
  Population Apoptotic (%): 60%
  Population Fragmented Nuclei (%): 7%
  Population Healthy Nuclei (%): 85%
  Population Hoechst High Intensity Objects (%): 6%
  Population Membrane Permeable-Phenotype (%): 3%
  Population Mitochondria Different-Phenotype (%): 19%
  Population Mitotic Cells (%): 40%
  Population Normal (%): 93%
  Population Pyknosed Nuclei (%): 7%
  Total Cell Count: 63
[7]
  Population Apoptotic (%): 60%
  Population Fragmented Nuclei (%): 12%
  Population Healthy Nuclei (%): 65%
  Population Hoechst High Intensity Objects (%): 7%
  Population Membrane Permeable-Phenotype (%): 17%
  Population Mitochondria Different-Phenotype (%): 80%
  Population Mitotic Cells (%): 39%
  Population Normal (%): 92%
  Population Pyknosed Nuclei (%): 21%
  Population Tubulin-Different-Phenotype (%): 97%
  Total Cell Count: 198
[8]
  Population Apoptotic (%): 58%
  Population Fragmented Nuclei (%): 18%
  Population Healthy Nuclei (%): 64%
  Population Hoechst High Intensity Objects (%): 1%
  Population Membrane Permeable-Phenotype (%): 13%
  Population Mitochondria Different-Phenotype (%): 17%
  Population Mitotic Cells (%): 41%
  Population Normal (%): 98%
  Population Pyknosed Nuclei (%): 17%
  Population Tubulin-Different-Phenotype (%): 22%
  Total Cell Count: 72
[9]
  Population Apoptotic (%): 36%
  Population Fragmented Nuclei (%): 5%
  Population Hoechst High Intensity Objects (%): 1%
  Population Membrane Permeable-Phenotype (%): 4%
  Population Mitochondria Different-Phenotype (%): 8%
  Population Mitotic Cells (%): 63%
  Population Normal (%): 98%
  Population Pyknosed Nuclei (%): 13%
  Population Tubulin-Different-Phenotype (%): 13%
  Total Cell Count: 94
[10]
  Population Apoptotic (%): 0%
  Population Fragmented Nuclei (%): 10%
  Population Healthy Nuclei (%): 80%
  Population Hoechst High Intensity Objects (%): 5%
  Population Membrane Permeable-Phenotype (%): 5%
  Population Mitochondria Different-Phenotype (%): 12%
  Population Mitotic Cells (%): 100%
  Population Normal (%): 94%
  Population Pyknosed Nuclei (%): 9%
  Population Tubulin-Different-Phenotype (%): 16%
  Total Cell Count: 61
[11]
  Population Apoptotic (%): 67%
  Population Fragmented Nuclei (%): 24%
  Population Healthy Nuclei (%): 48%
  Population Hoechst High Intensity Objects (%): 6%
  Population Membrane Permeable-Phenotype (%): 18%
  Population Mitochondria Different-Phenotype (%): 53%
  Population Mitotic Cells (%): 32%
  Population Normal (%): 93%
  Population Pyknosed Nuclei (%): 26%
  Population Tubulin-Different-Phenotype (%): 86%
  Total Cell Count: 289
[12]
  Population Apoptotic (%): 60%
  Population Fragmented Nuclei (%): 9%
  Population Healthy Nuclei (%): 70%
  Population Hoechst High Intensity Objects (%): 8%
  Population Membrane Permeable-Phenotype (%): 28%
  Population Mitochondria Different-Phenotype (%): 32%
  Population Mitotic Cells (%): 40%
  Population Normal (%): 91%
  Population Pyknosed Nuclei (%): 20%
  Population Tubulin-Different-Phenotype (%): 23%
  Total Cell Count: 125

## COc1cc2ncnc(Nc3ccc(F)c(Cl)c3)c2cc1NC(=O)/C=C/CN1CCCCC1 [DACOMITINIB ANHYDROUS]
[1]
  Population Apoptotic (%): 5%
  Population Fragmented Nuclei (%): 6%
  Population Healthy Nuclei (%): 84%
  Population Hoechst High Intensity Objects (%): 6%
  Population Membrane Permeable-Phenotype (%): 72%
  Population Mitochondria Different-Phenotype (%): 3%
  Population Mitotic Cells (%): 94%
  Population Normal (%): 93%
  Population Pyknosed Nuclei (%): 8%
  Population Tubulin-Different-Phenotype (%): 45%
  Total Cell Count: 197
[2]
  Population Apoptotic (%): 60%
  Population Fragmented Nuclei (%): 11%
  Population Hoechst High Intensity Objects (%): 8%
  Population Membrane Permeable-Phenotype (%): 24%
  Population Mitochondria Different-Phenotype (%): 32%
  Population Mitotic Cells (%): 40%
  Population Normal (%): 91%
  Population Pyknosed Nuclei (%): 4%
  Population Tubulin-Different-Phenotype (%): 69%
  Total Cell Count: 127
[3]
  Population Apoptotic (%): 0%
  Population Fragmented Nuclei (%): 3%
  Population Healthy Nuclei (%): 92%
  Population Hoechst High Intensity Objects (%): 3%
  Population Membrane Permeable-Phenotype (%): 31%
  Population Mitochondria Different-Phenotype (%): 7%
  Population Mitotic Cells (%): 100%
  Population Normal (%): 96%
  Population Pyknosed Nuclei (%): 4%
  Population Tubulin-Different-Phenotype (%): 15%
  Total Cell Count: 182
[4]
  Population Fragmented Nuclei (%): 14%
  Population Healthy Nuclei (%): 82%
  Population Hoechst High Intensity Objects (%): 10%
  Population Membrane Permeable-Phenotype (%): 10%
  Population Mitochondria Different-Phenotype (%): 17%
  Population Normal (%): 89%
  Population Pyknosed Nuclei (%): 2%
  Population Tubulin-Different-Phenotype (%): 18%
  Total Cell Count: 118
[5]
  Population Apoptotic (%): 46%
  Population Fragmented Nuclei (%): 9%
  Population Healthy Nuclei (%): 81%
  Population Hoechst High Intensity Objects (%): 5%
  Population Membrane Permeable-Phenotype (%): 65%
  Population Mitochondria Different-Phenotype (%): 5%
  Population Mitotic Cells (%): 53%
  Population Normal (%): 94%
  Population Pyknosed Nuclei (%): 9%
  Population Tubulin-Different-Phenotype (%): 39%
  Total Cell Count: 262
[6]
  Population Apoptotic (%): 75%
  Population Fragmented Nuclei (%): 14%
  Population Healthy Nuclei (%): 78%
  Population Membrane Permeable-Phenotype (%): 11%
  Population Mitochondria Different-Phenotype (%): 50%
  Population Mitotic Cells (%): 25%
  Population Pyknosed Nuclei (%): 7%
  Population Tubulin-Different-Phenotype (%): 58%
  Total Cell Count: 158
[7]
  Population Apoptotic (%): 40%
  Population Fragmented Nuclei (%): 5%
  Population Healthy Nuclei (%): 86%
  Population Hoechst High Intensity Objects (%): 2%
  Population Membrane Permeable-Phenotype (%): 15%
  Population Mitochondria Different-Phenotype (%): 10%
  Population Mitotic Cells (%): 59%
  Population Normal (%): 97%
  Population Pyknosed Nuclei (%): 8%
  Population Tubulin-Different-Phenotype (%): 14%
  Total Cell Count: 184
[8]
  Population Apoptotic (%): 50%
  Population Fragmented Nuclei (%): 6%
  Population Healthy Nuclei (%): 87%
  Population Hoechst High Intensity Objects (%): 9%
  Population Membrane Permeable-Phenotype (%): 18%
  Population Mitochondria Different-Phenotype (%): 24%
  Population Mitotic Cells (%): 50%
  Population Normal (%): 90%
  Population Pyknosed Nuclei (%): 5%
  Population Tubulin-Different-Phenotype (%): 22%
  Total Cell Count: 114
